Where two headings read alike, the source gives them in different places. Each block holds one compound with its values, some of them ahead of it.
Tests used:
SKBR3 cells = test: Microinjection of SKBR3 cells with GCaMP6M confocal Ca2+ imaging; type: cell-based, human; conditions: for EC50 of fold-change in the intensity of the Ca2+ signal: SKBR3 cells transfected with TPC2 and GCaMP6M, concentration in the micropipette
[1] = system: sea urchin NAADP receptor; test: Ca2+ release from sea urchin egg homogenates; type: biochemical, Strongylocentrotus purpuratus
Procedure, shortened: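 Ca2+ release measured in Strongylocentrotus purpuratus egg homogenate after adding test compound.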

[2] = molecular target: sea urchin NAADP receptor; test: Competition-binding assay with [32P]-NAADP in sea urchin egg extracts; set-up: species or system Strongylocentrotus purpuratus; conditions: read-out: IC50 competition with [32P]-NAADP
U2OS cells = conditions: cited from earlier work
[3] = molecular target: T1, 23 kDa NAADP binding protein(s) (Homo sapiens, UniProt Q9H910); conditions: Jurkat cell extracts, 23 kDa band
T1 sequence (Q9H910 1-190): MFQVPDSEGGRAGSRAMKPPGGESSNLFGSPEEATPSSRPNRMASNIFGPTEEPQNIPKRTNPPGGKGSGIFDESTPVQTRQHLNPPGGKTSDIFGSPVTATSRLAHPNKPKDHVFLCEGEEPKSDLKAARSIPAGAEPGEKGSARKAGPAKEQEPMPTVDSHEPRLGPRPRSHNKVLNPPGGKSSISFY

[4] = Solubility in buffered water; type: physicochemical
[5] = molecular target: sea urchin NAADP receptor; conditions: sea urchin egg homogenates, cited from earlier work
[6] = molecular target: sea urchin NAADP receptor; type: biochemical, Strongylocentrotus purpuratus; conditions: read-out: IC50 for desensitization; data not shown
ascidian oocytes = conditions: read-out: EC50 of Ca2+ mobilization; cited from earlier work

EC50 of fold-change in the intensity of the Ca2+ signal (SKBR3 cells): 173 nM
Calcium released, % of the amount of calcium released by 10 μM NAADP ([1]; at 1 mM): 18%
Release of Ca2+ from sea urchin egg homogenates ([1]; concentrations less than 100 μM): did not elicit release
IC50 [2]: 6000 nM
Compound: 5-[3-(3-Azido-5-(azidomethyl)benzamido)propyl]-NAADP [AIOC-NAADP]
Potency relative to 9 (SKBR3 cells; microinjection into cultured human cells, 9 data ref 56): approximately 10 fold

Compound: C#Cc1nc2c(N)ncnc2n1C1OC(COP(=O)(O)OP(=O)(O)OC[C@H]2O[C@@H]([n+]3cc(N=[N+]=[N-])cc(C(=O)[O-])c3)[C@H](O)[C@@H]2O)C(O)C1OP(=O)(O)O (some centres unmarked) [compound 9, 5-azido-8-ethynyl-NAADP]
Activity when microinjected into cultured human U2OS cells (U2OS cells): active at low concentration

Compound: NC(=O)c1ccc[n+]([C@H]2O[C@@H](COP(=O)([O-])OP(=O)(O)OC[C@H]3O[C@@H](n4cnc5c(N)ncnc54)[C@H](OP(=O)(O)O)[C@@H]3O)[C@H](O)[C@@H]2O)c1 [NADP]
Fold higher concentrations required for similar protection compared with NAADP [3]: 40 fold

Solubility ([4]; buffered water at pH 4.5): low solubility
Solubility ([4]; higher pH (pH ≥ 5)): completely soluble
Compound: [N-]=[N+]=NCc1cc(N=[N+]=[N-])cc(C(=O)NCCCc2cncc(C(=O)O)c2)c1 [compound 4, 5-(3-(3-Azido-5-(azidomethyl)benzamido)propyl) nicotinic acid]

Compound: 5-(3-(t-Boc-amino)-propyl)-NAADP [compound 3]
EC50 (agonist) ([5]; previously synthesized and tested): micromolar range

Compound: nicotinic acid adenine dinucleotide phosphate [NAADP]
IC50 [6]: 0.3 nM
EC50 (ascidian oocytes): 10 to 50 nM
EC50 of fold-change in the intensity of the Ca2+ signal (SKBR3 cells): 22 nM
EC50 ([5]; read-out: EC50 of Ca2+ mobilization): 10 to 50 nM
